Measured values taken from ChEMBL document CHEMBL1137561 (J Med Chem, 2007).
pEC50, pKi: −log10 of the molar value.

Experiments:
[1] = Cytotoxicity against MT4 cells after 4 days by MTT method; type: cell-based; settings: human
Outline: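 Mock-infected (noninfected) MT-4 cells, run in parallel with the antiviral test. Viable cells read by the MTT tetrazolium colorimetric method. […] Means ± SD from at least two experiments. The top concentration was limited where compounds precipitated in the culture medium.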

[2] = system: Human immunodeficiency virus 1; test: Antiviral activity against HIV1 with reverse transcriptase Y181C mutation in MT4 cells assessed as inhibition of viral induced cytopathic effect by MTT method; type: functional, organism-based; settings: Human immunodeficiency virus 1, MT4
Outline: (§1)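 MT-4 cells infected with the HIV-1 NNRTI-resistant mutant strain. Viable cells scored at day 5 post-infection by the MTT tetrazolium colorimetric method. […] Values are means ± SD from at least two experiments.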

[3] = system: Human immunodeficiency virus 1; test: Antiviral activity against HIV1 NL43 in MT4 cells assessed as inhibition of viral induced cytopathic effect after 5 days by MTT method; settings: Human immunodeficiency virus 1, NL43, MT4, 120 h
[4] = Resistance index, Ratio of EC50 for drug-resistant HIV1 with RT Y181C mutation in MT4 cells to EC50 for HIV1 NL43 in MT4 cells
[5] = system: Human immunodeficiency virus 1; test: Antiviral activity against HIV1 with reverse transcriptase K103N mutation in MT4 cells assessed as inhibition of viral induced cytopathic effect by MTT method; type: functional, organism-based; settings: Human immunodeficiency virus 1, MT4; outline: as §1
[6] = Resistance index, Ratio of EC50 for drug-resistant HIV1 with RT IRLL98 mutation in MT4 cells to EC50 for HIV1 NL43 in MT4 cells
[7] = system: Human immunodeficiency virus 1; test: Antiviral activity against HIV1 with reverse transcriptase IRLL98 mutation in MT4 cells assessed as inhibition of viral induced cytopathic effect by MTT method; type: functional, organism-based; settings: Human immunodeficiency virus 1, MT4
[8] = Selectivity index, ratio of CC50 for MT4 cells to EC50 for HIV1 NL43 infected MT4 cells; type: functional
[9] = Resistance index, Ratio of EC50 for drug-resistant HIV1 with RT K103N mutation in MT4 cells to EC50 for HIV1 NL43 in MT4 cells
[10] = system: Human immunodeficiency virus 1; test: Antiviral activity against HIV1 with reverse transcriptase Y188L mutation in MT4 cells assessed as inhibition of viral induced cytopathic effect by MTT method; type: functional, organism-based; settings: Human immunodeficiency virus 1, MT4
Outline: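 MT-4 cells infected with the HIV-1 NNRTI-resistant mutant strain. Viable cells scored at day 5 post-infection by the MTT tetrazolium colorimetric method. Values are means ± SD from at least two experiments.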

[11] = Resistance index, Ratio of EC50 for drug-resistant HIV1 with RT Y188L mutation in MT4 cells to EC50 for HIV1 NL43 in MT4 cells
[12] = molecular target: Human immunodeficiency virus type 1 reverse transcriptase (Human immunodeficiency virus 1, UniProt Q72547, K103N); test: Inhibition of HIV1 reverse transcriptase K103N mutant
[13] = molecular target: Human immunodeficiency virus type 1 reverse transcriptase (Human immunodeficiency virus 1, UniProt Q72547, L100I); test: Inhibition of HIV1 reverse transcriptase L100I mutant
[14] = molecular target: Human immunodeficiency virus type 1 reverse transcriptase (Human immunodeficiency virus 1, UniProt Q72547, Y188L); test: Inhibition of HIV1 reverse transcriptase Y188L mutant
[15] = molecular target: Human immunodeficiency virus type 1 reverse transcriptase (Human immunodeficiency virus 1, UniProt Q72547, V179D); test: Inhibition of HIV1 reverse transcriptase V179D mutant
[16] = molecular target: Human immunodeficiency virus type 1 reverse transcriptase (Human immunodeficiency virus 1, UniProt Q72547); test: Inhibition of wild type HIV1 3B reverse transcriptase
[17] = molecular target: Human immunodeficiency virus type 1 reverse transcriptase (Human immunodeficiency virus 1, UniProt Q72547, V106A); test: Inhibition of HIV1 reverse transcriptase V106A mutant
[18] = Inhibition of HIV1 reverse transcriptase Y1811 mutant; set-up: species or system Human immunodeficiency virus 1
Outline: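 Recombinant HIV-1 RT Y181I mutant, purified to >95%, 10 min preincubation with inhibitor. Radioactive nucleotide incorporation into poly(rA)/oligo(dT) 10:1 was followed at varied nucleotide substrate levels, sampling every 2 min for initial velocities. Inhibitor spanned 0.2–5 Ki. Ki came from Lineweaver-Burk and Dixon plots. Means ± SD of at least three experiments.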

[19] = system: Human immunodeficiency virus 1; test: Resistance index, ratio of Ki for HIV1 reverse transcriptase Y181I mutant to Ki for wild type HIV1 3B reverse transcriptase
Outline: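 Initial velocities came from radioactive nucleotide incorporation into poly(rA)/oligo(dT) 10:1, sampled every 2 min. Inhibitor spanned 0.2–5 Ki, with Lineweaver-Burk and Dixon plots. Fold-resistance is Ki mutant / Ki wild type.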

Row | SMILES | CC50 at 96 h [1] [nM] | pEC50 [2] | pEC50 [3] | Ratio EC50 [4] | pEC50 [5] | Ratio EC50 [6] | pEC50 [7] | Ratio CC50/EC50 [8] | Ratio EC50 [9] | pEC50 [10] | Ratio EC50 [11] | pKi [12] | pKi [13] | pKi [14] | pKi [15] | pKi [16] | pKi [17] | pKi [18] | Ratio Ki [19]
1 | Cc1c(C(C)c2c(F)cccc2F)nc(N2CCC(C)CC2)[nH]c1=O (configuration not stated) | 54000 | 8.00 | 8.70 | 5 | 6.49 | 150 | 6.52 | 27000 | 161 | 6.66 | 110 | – | – | – | – | – | – | – | –
2 | Cc1c(Cc2c(F)cccc2F)nc(N(C)C2CCCCC2)[nH]c1=O | > 72000 | 6.85 | 8.05 | 16 | 5.36 | 222 | 5.70 | >8000 | 489 | 5.21 | 689 | – | – | – | – | – | – | – | –
3 | O=c1cc(Cc2c(F)cccc2F)nc(N2CCCCC2)[nH]1 | > 82000 | 6.15 | 7.89 | 55 | < 5.00 | 169 | 5.66 | >6308 | – | 5.10 | 615 | < 4.70 | 5.00 | < 4.70 | 5.30 | 5.60 | 6.70 | < 4.70 | –
4 | CCCN(C)c1nc(C(C)c2c(F)cccc2F)c(C)c(=O)[nH]1 (configuration not stated) | > 78000 | 9.22 | 9.22 | 1 | 8.00 | 1.7 | 9.00 | >130000 | 17 | 7.52 | 50 | 6.77 | 6.74 | 5.84 | – | 7.52 | 7.70 | 5.90 | 42
5 | Cc1c(Cc2c(F)cccc2F)nc(N(C)C(C)C)[nH]c1=O | 79000 | 7.52 | 8.70 | 15 | 5.92 | 40 | 7.10 | 39500 | 600 | 5.64 | 1150 | – | – | – | – | – | – | – | –
6 | CCC(c1nc(N(C)C)[nH]c(=O)c1C)c1c(F)cccc1F (configuration not stated) | > 81000 | 6.54 | 8.15 | 41 | 5.74 | 169 | 5.93 | >11571 | 261 | 6.32 | 69 | < 4.70 | < 4.70 | < 4.70 | < 4.40 | 6.00 | < 4.40 | < 4.70 | –
7 | CCCN(C)c1nc(Cc2c(F)cccc2F)c(C)c(=O)[nH]1 | > 81000 | 7.41 | 8.70 | 19 | 6.12 | 27 | 7.26 | >40500 | 375 | 5.80 | 800 | < 4.70 | 4.74 | < 4.70 | 6.70 | 7.00 | 8.10 | < 4.70 | –
8 | Cc1c(C(C)c2c(F)cccc2F)nc(N(C)C(C)C)[nH]c1=O (configuration not stated) | > 81000 | 9.15 | 9.30 | 1.4 | 8.22 | 2 | 9.00 | >162000 | 12 | 7.40 | 80 | 7.10 | 5.00 | 5.92 | – | 7.40 | 7.52 | 6.07 | 21
